# Assay outcomes deposited in PubChem BioAssay by several laboratories.
# Only some compounds are listed: those with a hit (about 1.9% of all), similar ones and a draw of the others.
# UBC13 inh – blocks human UBC13 polyubiquitin chain formation | P61088 | TR-FRET | inhibition, % at 20 µM | actives 0.47% (n = 330,000) | AID 485273; in the data active = inhibition above about 45%, passing the limit was not always enough; inconclusive = no clear call, values can overlap the other calls
# SR-BI DiI inh – inhibitors of mouse SR-BI mediated HDL lipid uptake | Q61009 | ldlA[mSR-BI] CHO cells, DiI-HDL uptake fluorescence, 3 h | inhibition, % at 12.5 µM | actives 0.96% (n = 320,000);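 active = mean replicate inhibition of at least 70% and a set share of replicates each scoring 70 or more; inconclusive = meets just one of the two criteria; inactive = fails both criteria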;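 also: 0% = median of neutral control wells and 100% = median of positive control wells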
# Target sequence (Q61009 whole entry, looked up): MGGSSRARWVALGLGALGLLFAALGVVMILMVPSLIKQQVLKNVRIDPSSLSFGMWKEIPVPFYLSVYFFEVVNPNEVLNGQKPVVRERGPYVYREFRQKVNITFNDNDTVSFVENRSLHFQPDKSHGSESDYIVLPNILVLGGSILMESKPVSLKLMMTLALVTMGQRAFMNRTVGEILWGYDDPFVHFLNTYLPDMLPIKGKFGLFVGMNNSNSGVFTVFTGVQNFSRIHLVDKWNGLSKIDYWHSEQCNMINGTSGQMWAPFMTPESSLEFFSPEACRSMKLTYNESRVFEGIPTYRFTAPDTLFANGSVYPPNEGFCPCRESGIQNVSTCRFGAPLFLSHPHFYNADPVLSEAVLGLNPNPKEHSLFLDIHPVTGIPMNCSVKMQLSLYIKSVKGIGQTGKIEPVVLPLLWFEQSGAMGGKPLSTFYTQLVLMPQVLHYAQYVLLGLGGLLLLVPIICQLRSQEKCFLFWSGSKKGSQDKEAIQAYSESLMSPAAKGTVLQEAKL
# SR-BI uptake up – SR-BI HDL lipid transfer activation. CHO ldlA[mSR-BI] cells, DiI-HDL uptake fluorescence, 3 h; 100 = double the neutral-control signal. activation, % at 12.5 µM. actives 0.096% (n = 320,000);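 active = mean replicate activation of at least 60% and every replicate at or above 60%; inconclusive = mean or all-replicate condition met, but not both; inactive = mean below 60% and not all replicates reaching 60%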;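 also: 0% = median plate neutral-control signal and 100% = twice that signal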
#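 Assay system: LDL receptor-deficient CHO ldlA cells overexpressing murine SR-BI / Medium: BSA-supplemented, HEPES-buffered Ham's F12, pH 7.4 / Probe or stimulus: DiI-labelled HDL at 10 µg/mL final / Timing: compound with DiI-HDL co-incubation, 3 h at 37 °C / Technique: bottom-read cell fluorescence after medium removal, ex 550/em 595 nm / Measure: HDL uptake via cellular fluorescence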
# Neddylation inh – cullin neddylation inhibition | TR-FRET cullin neddylation, biochemical | inhibition, % at 25 µM | actives 0.58% (n = 360,000) | AID 651699; in the data active = inhibition above about 36%
# Numbers without * were called inactive; i = inactive; ? = inconclusive; . = no result shown.
SMILES,UBC13 inh,SR-BI DiI inh,SR-BI uptake up,Neddylation inh
Cc1cccc(C)c1NC(=O)C1c2ccccc2OCC(=O)N1CCc1ccccc1 (stereo not given),.,.,.,6
COCCCNc1oc(-c2ccccc2Cl)nc1C#N,8,-1,1,22
COc1cc(/C=C/C(=O)OCC(=O)c2c(N)n(C)c(=O)n(C)c2=O)ccc1O,-10,40,-40,25
COc1ccc2nc(C)c3c(c2c1)OC(C(C)(Cl)Br)C3 (stereo not given),2,71*,-71,8
COCOc1cccc(CN2CCC2(C)C(=O)Nc2cc(OC)ccc2OC)c1 (stereo not given),.,.,.,2
O=C(CCn1nc(-c2ccc(Cl)cc2)ccc1=O)N1CCN(c2ccccc2)CC1,6,38,-38,-6
Cc1cc(C)c2c3c(sc2n1)C(c1cccc(F)c1)C(C#N)=C(N)O3 (stereo not given),-24,20,-20,53*
Cc1cc2ccccn2c1C(=O)c1cc([N+](=O)[O-])cc([N+](=O)[O-])c1,-12,82*,-83,-42
O=C(O)c1nn(-c2ccc(F)cc2)ccc1=O,0,.,.,6
O=C(Nc1cccc(C(F)(F)F)c1)c1cccnn1,0,-6,6,-1
Cn1c(=O)n(CCc2ccccc2)c(=O)c2c1nc1n2CCCN1CCc1ccccc1,4,i,506*,5
COCCn1c(C)cc(/C=N/NC(=O)c2cc3ccccc3cc2O)c1C,-5,95*,-95,50*
COc1cc2c(cc1OC)C(C)N(C(=O)c1cc3c(=O)oc4ccc(C)cc4c3s1)CC2 (stereo not given),47*,-7,7,23
Fc1cccc(-c2cc3nc4c(c(N5CCOCC5)n3n2)CCCC4)c1,6,72*,-72,.
CCN1C(=O)/C(=C\c2ccc(-c3cccc(C(=O)OC)c3)o2)SC1=Nc1ccc(C(=O)O)cc1,-20,.,.,.
CCN(CC(=O)Nc1ccc(NC(C)=O)cc1)C(=O)/C=C/c1cn(-c2ccccc2)nc1-c1cccs1,9,24,-24,50*
Cc1cc(C)n2nc(C(=O)OCC(=O)NNC(=O)c3ccccc3)nc2n1,8,-22,22,11
O=C(Nc1ccc(F)cc1)C(c1cccc(F)c1)N1CCN(Cc2c(F)cccc2Cl)CC1 (stereo not given),.,.,.,1
CC(=O)NCCNc1nc2cc(-c3cccc(C(F)(F)F)c3)sc2c(=O)n1C,.,.,.,-102
Cc1cc(NC(=O)c2cccc(S(=O)(=O)N3CCCCCC3)c2)n(-c2ccccn2)n1,-4,82*,-82,13
O=C(NC(=S)NNC(=O)c1ccccc1O)c1ccccc1,24,100*,-100,4
O=C(Nc1nc2ccc(Cl)cc2s1)c1ccc(N2CCCCC2)c([N+](=O)[O-])c1,-20,79*,-79,0
COCCn1nnnc1CN(CCc1ccccc1)Cc1cc2ccc(C)cc2[nH]c1=O,8,-24,24,6
CCCNC(=O)c1ccccc1NC(=O)c1ccc2c(=O)n3c(nc2c1)CCC3,3,3,-3,46*
COc1ccc(Cl)cc1NC(=O)c1ccccc1C,4,86*,-86,-6
SMILES,UBC13 inh,SR-BI DiI inh,SR-BI uptake up,Neddylation inh
Cc1cc(C(=O)Cn2cnc3cc(F)ccc3c2=O)c(C)n1C1CC1,-6,.,.,-22
CCOC(=O)/C=C1\CC(C(=O)OCC)Oc2c(OC)cccc21 (stereo not given),.,14,-14,20
COc1ccc(NC(=O)CCC(=O)c2cc(C)sc2C)cc1,-4,0,0,-3
Oc1ccc(Nc2nc(-c3ccccc3)nc3ccccc23)cc1,6,22,-22,17
COC(=O)C1=CN(c2cccc(OCc3ccccc3)c2)C(N)=C(C#N)C1c1ccc(-c2ccccc2)cc1 (stereo not given),.,.,.,8
CC(C)Nc1ncnc2c1cnn2-c1ccccc1,7,-23,23,10
COc1ccc(Cl)cc1N1C(=O)CN(Cc2cc(OC)c(OC)c(OC)c2)C1=S,8,12,-12,5
Oc1ccc(F)cc1-c1cc(-c2ccc3c(c2)OCCO3)n[nH]1,13,79*,-79,9
COc1cc(/C=N/NC(=O)c2cccnc2)ccc1OC(=O)c1cc(OC)c(OC)c(OC)c1,-4,73*,-73,-10
COc1ccc(NC(=O)NCc2ccco2)c(OC)c1,-5,-18,18,-5
COc1ccc(O)c(/C=N/NC(=O)c2ccc(OCc3cccc(Br)c3)cc2)c1,-11,129*,-129,23
COc1cc(OC)cc(-c2c(-c3cccs3)c3cc(-c4ccc5[nH]ccc5c4)ccc3n2C)c1,31,80*,-80,14
COc1cn(-c2ccccc2)nc1C(=O)Nc1ccc(C)cc1,1,12,-12,28
COc1ccc([N+](=O)[O-])cc1NC(=O)C(C)NNC(=O)c1cccc([N+](=O)[O-])c1 (stereo not given),-1,?,-72,-4
CN1C(=O)NC(c2ccccc2[N+](=O)[O-])C2=C1CCCC2=O (stereo not given),-39,-21,21,4
COc1ccc(CNCCSc2nnnn2C)cc1OC,7,-3,3,-10
O=C(CCc1nnc2ccc(NCc3ccccc3)nn12)NC1CCCC1,1,-2,2,9
O=C(c1cccc(Cl)c1)N1CCN(c2ccc(N3CCOCC3)nn2)CC1,9,2,-2,57*
C[C@]12CCC(O)CC1=CCC1C2CC[C@]2(C)/C(=N\NC(N)=S)CCC12 (stereo not given in full),-9,90*,-90,2
CCO[C@@H]1OC(C(=O)N2CCOCC2)=C[C@H](C(C)(C)C)[C@H]1CCCO,-3,-2,2,-1
O=C(O)c1cccc(C(=O)c2cccc(C(=O)O)c2)c1,1,-13,13,-5
O=[N+]([O-])c1ccc(S(=O)(=O)Nc2nc3ccccc3nc2Nc2ccccc2)cc1,-16,78*,-78,-12
Cn1cccc1-c1cc(C(=O)N/N=C/c2cc(Br)ccc2O)[nH]n1,-2,105*,-105,26
O=C(c1cc(COc2cccc3cnccc23)on1)N1CCCC(CCCO)C1 (stereo not given),-1,-28,28,45*
COc1cc(NC(=S)NC(=O)c2ccccc2F)ccc1NC(=O)c1cccs1,-2,83*,-83,1
SMILES,UBC13 inh,SR-BI DiI inh,SR-BI uptake up,Neddylation inh
C(=C\c1ccccc1)/CN1CCN(C(c2cc3ccccc3o2)c2nnnn2Cc2ccccc2)CC1 (stereo not given),.,.,.,6
O=C(N/N=C/c1ccc([N+](=O)[O-])cc1)c1ccc(COc2ccccc2-c2ccccc2)cc1,-14,99*,-99,-1
CCOc1[nH]n(-c2ccccc2)c(=O)c1C=Nc1ccc(OC)cc1,-8,45,-45,-2
CN(C)c1ccc(C=c2c3cc([N+](=O)[O-])ccc3n3c2cc(-c2ccccc2)[n+]3C)cc1,.,84*,-84,-11
O=C(c1cc2nc(-c3ccc(F)cc3)cc(C(F)(F)F)n2n1)N1CCCCC1c1cccnc1 (stereo not given),-1,82*,-82,37
CCCCn1nnnc1C1(C)CCC(=O)N1C1CC1 (stereo not given),.,.,.,4
